Only some compounds are listed: those with a hit (about 4.1% of all), similar ones and a draw of the others.
MPTP inh – inhibitors of mitochondrial permeability transition pore | isolated mouse mitochondria, Ca2+ swelling absorbance, 30 min | inhibition, % at 10 µM | 360,000 compounds, 1.4% hits | AID 602449;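 active = inhibition of 50% or more, scaled per plate between neutral and stimulator controls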
SMARCA2 activ – SMARCA2 function activation, primary screen; MG213 cells, MMTV-luciferase reporter, dexamethasone, overnight; activation, % at 9.1 µM; 370,000 compounds, 1% hits; AID 652017; in the data active = activation above about 7.8%
MC4R antag cAMP – antagonists of human melanocortin 4 receptor (MC4R); 360,000 compounds, 0.48% hits; AID 540295; MC4R-expressing cells, MTII-stimulated cAMP, LANCE TR-FRET; inhibition, % at 6.5 µM;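 active = inhibition above its plate's cutoff, the mean of tested wells on that plate plus 3 SD, cut at about 29% in these data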
Target sequence (P32245 whole entry, looked up): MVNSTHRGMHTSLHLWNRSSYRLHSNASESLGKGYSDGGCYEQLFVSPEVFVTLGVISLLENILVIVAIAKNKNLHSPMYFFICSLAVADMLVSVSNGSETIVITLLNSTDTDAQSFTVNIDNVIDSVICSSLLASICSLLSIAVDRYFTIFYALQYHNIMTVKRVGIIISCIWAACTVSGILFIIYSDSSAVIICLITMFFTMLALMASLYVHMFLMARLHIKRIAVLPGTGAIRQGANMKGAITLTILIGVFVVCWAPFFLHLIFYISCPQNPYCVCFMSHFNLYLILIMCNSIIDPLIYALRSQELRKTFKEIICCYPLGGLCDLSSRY
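System: U2OS cells stably expressing human melanocortin 4 receptor (MC4R). Reagent: Melanotan II challenge after compound preincubation. Doses: 6.5 µM. Times: 30-min compound, 1-h challenge, 1-h detection, room temperature. Measured by: TR-FRET with Eu-cAMP and labeled anti-cAMP, 671 nm. Replicates: singlicate.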
ATG4B inh – inhibitors of human ATG4B cysteine protease; Q9Y4P1; ATG4B cleavage of LC3-PLA2, NBD-HPC fluorescence, 1 h; inhibition, % at 8.33 µM; 340,000 compounds, 0.51% hits; in the data active = inhibition above about 40%
Target sequence (Q9Y4P1 whole entry, looked up): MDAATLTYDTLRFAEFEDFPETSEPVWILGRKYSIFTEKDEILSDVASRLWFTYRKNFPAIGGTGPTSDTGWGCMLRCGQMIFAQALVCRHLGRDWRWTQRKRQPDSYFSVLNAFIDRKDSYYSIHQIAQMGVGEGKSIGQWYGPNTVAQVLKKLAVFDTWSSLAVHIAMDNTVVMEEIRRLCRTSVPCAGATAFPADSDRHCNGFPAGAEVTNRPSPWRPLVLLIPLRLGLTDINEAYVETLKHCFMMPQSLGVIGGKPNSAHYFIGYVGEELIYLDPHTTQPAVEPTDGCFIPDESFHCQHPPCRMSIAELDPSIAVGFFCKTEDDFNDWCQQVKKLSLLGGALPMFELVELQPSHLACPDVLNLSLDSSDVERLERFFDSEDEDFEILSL
MC4R ag barr – agonists of human melanocortin 4 receptor (MC4R) beta-arrestin; P32245; U2OS MC4R beta-arrestin complementation, luminescence; percent of melanotan II response, DMSO zero; activation, % at 8.9 µM; 360,000 compounds, 0.98% hits;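 active = activation above a per-plate cutoff, the mean activation of sample wells on that plate plus 3 SD, cut at about 8% in these data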
MC4R barr ag – human MC4R beta-arrestin agonism confirmation | activation, % at 8.9 µM | U2OS MC4R beta-arrestin recruitment, luminescence; scaled DMSO 0%, Melanotan II 100% | AID 602192 | 2,400 compounds, 31% hits | shares compounds with MC4R ag barr;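 active = mean activation across replicates above the hit cutoff set in the earlier primary screen, cut at about 8% in these data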
MOR-DOR barr ag – counter-screen for MC4R agonists: agonists of mu-delta opioid heterodimer; shares compounds with MC4R ag barr; AID 602194; U2OS PathHunter beta-arrestin, beta-gal luminescence; percent of deltorphin B response, DMSO zero; activation, % at 9.2 µM; 2,400 compounds, 5.8% hits;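 active = mean activation across replicates exceeds the hit threshold derived in the earlier primary screen, cut at about 18% in these data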
Of the large screens only hits and unclear results are named; the others gave an inactive call (follow-up assays come after a bar, where shown).

Cc1ccc(/C=C/C(=O)Nc2ncc(C)s2)o1	none
O=C(COC(=O)c1ccccc1O)Nc1cccc2ccccc12	MC4R ag barr 12 | MC4R barr ag inactive | MOR-DOR barr ag inactive
O=C(O)c1sc(C(=O)O)c(-c2ccccc2)c1-c1ccccc1	none (no result: ATG4B inh)
CC(C)N1CCCCC(NC(=O)c2cccc(F)c2)C1=O (centres undefined)	none (no result: MPTP inh, MC4R antag cAMP, ATG4B inh, MC4R ag barr)
O=C(CSc1nnc(-c2cccnc2)n1Cc1ccco1)Nc1ccc(Cl)c(Cl)c1	none (no result: MPTP inh, MC4R antag cAMP, ATG4B inh, MC4R ag barr)
Cc1cc(NC(=O)CCCSc2nc(-c3ccco3)cc(C(F)(F)F)n2)no1	none
COC(=O)C1CN(Cc2cn(CCC3OCCO3)nn2)CCS(=O)(=O)N1Cc1ccc(OC)cc1 (centres undefined)	none (no result: MPTP inh, MC4R antag cAMP, ATG4B inh, MC4R ag barr)
Cn1cc(/C=C2\SC(=O)N(c3ccccc3)C2=O)c2ccccc21	MC4R ag barr 14.8 | MC4R barr ag inactive | MOR-DOR barr ag inactive
CC(C)Cn1c(=S)[nH]c2cc(C(=O)NCc3ccccc3F)ccc2c1=O	MC4R ag barr 14 | MC4R barr ag inactive | MOR-DOR barr ag inactive
COC(=O)c1cc2c(c3c4cc(F)ccc4n(S(=O)(=O)c4cccc(C)c4)c13)C(=O)N(Cc1ccc(C(F)(F)F)cc1)C2	none (no result: MPTP inh, MC4R antag cAMP, ATG4B inh, MC4R ag barr)
Cn1cc(CCOCc2ccccn2)c2ccccc21	none (no result: MPTP inh, MC4R antag cAMP, ATG4B inh, MC4R ag barr)
COC(=O)c1sccc1NC(=O)c1ccc2c(c1)OCO2	MC4R ag barr 14.5 | MC4R barr ag inactive | MOR-DOR barr ag inactive
COc1ccccc1Nc1nnc(SCC(=O)NC(=O)Nc2ccc3c(c2)OCCO3)s1	MC4R ag barr 17 | MC4R barr ag inactive | MOR-DOR barr ag inactive
O=C(NCCc1ccccc1Cl)[C@@H]1CCCN1C(=O)[C@H](Cc1cccnc1)NC(=O)N1CCOCC1	none (no result: MPTP inh, MC4R antag cAMP, ATG4B inh, MC4R ag barr)
c1ccc(-c2cc(-c3nnc4n3N=C(c3ccc5ccccc5c3)CS4)[nH]n2)cc1	MC4R ag barr 32 | MC4R barr ag 14 | MOR-DOR barr ag inactive
C=CCn1c(COc2cc(C)ccc2C(C)C)nnc1SCC(=O)c1c(N)n(C)c(=O)n(C)c1=O	MC4R ag barr 9.7 | MC4R barr ag inactive | MOR-DOR barr ag inactive
CCc1ccc(NC(=O)C(=O)NCCOc2ccccc2Cl)cc1	MC4R ag barr 21 | MC4R barr ag inactive | MOR-DOR barr ag inactive
Cc1ccc(NC(=O)Cn2nc(-c3ccccc3)nc2-c2ccccc2)c(C)c1	MC4R ag barr 17 | MC4R barr ag inactive | MOR-DOR barr ag inactive
Cc1ccc(S(=O)(=O)NCCc2ccccc2)cc1	none
Cc1ccc(-n2c(SCc3cccc4ccccc34)nnc2-c2ccccn2)cc1	none (no result: MPTP inh, MC4R antag cAMP, ATG4B inh, MC4R ag barr)
CN(CCc1ccccn1)C(=O)Cn1nc(-c2ccccc2)ccc1=O	none (no result: MPTP inh, MC4R antag cAMP, ATG4B inh, MC4R ag barr)
Cc1ccc2sc(N(CCCN(C)C)C(=O)c3ccc(Br)s3)nc2c1C	MC4R ag barr 22 | MC4R barr ag 19 | MOR-DOR barr ag inactive
O=C(Nc1ccc(N2CCOCC2)c(S(=O)(=O)Nc2ccccc2Cl)c1)c1ccccc1	none
Cc1ccc(/C=C/C(=O)Nc2sc3c(c2C#N)CCCC3)o1	MC4R ag barr 28 | MC4R barr ag inactive | MOR-DOR barr ag inactive
COC(=O)C1=C(C)N(Cc2ccc(C(F)(F)F)cc2)C(=NCc2ccccc2)NC1c1ccc(C(F)(F)F)cc1 (centres undefined)	none (no result: MPTP inh, MC4R antag cAMP, ATG4B inh, MC4R ag barr)
COC(=O)[C@]12C[C@H](CC(=O)NCc3ccc(C)o3)C(=O)N(Cc3ccc4c(c3)OCO4)C1=C[C@H](COCc1ccccc1)O[C@@H]2C	none (no result: MPTP inh, MC4R antag cAMP, ATG4B inh, MC4R ag barr)
CCOC(=O)N1CCC(N2C(=O)c3ccc(C(=O)O)cc3C2=O)CC1	none
O=C(Nc1nc2ncccn2c1-c1ccc(F)cc1)c1ccccc1	none (no result: MPTP inh, MC4R antag cAMP, ATG4B inh, MC4R ag barr)
COc1cc(-c2nn3c(C4CCCCC4)nnc3s2)cc(OC)c1OC	none
C=CCN1C(=O)[C@@H](CC(=O)NCc2cccc3ccccc23)[C@]2(C(=O)OCC)CCCCC/C=C/12	none (no result: MPTP inh, MC4R antag cAMP, ATG4B inh, MC4R ag barr)
Cc1ccc(NC(=O)C(=O)NCCOc2ccccc2Cl)cc1	MC4R ag barr 12 | MC4R barr ag 9.8 | MOR-DOR barr ag inactive
Cc1ccc(-c2cc(-c3ccccc3)c(C#N)c(Br)n2)cc1	none
NC1=NC(=O)/C(=C/c2cn(Cc3ccccc3)c3ccccc23)S1	MC4R ag barr 11 | MC4R barr ag inactive | MOR-DOR barr ag inactive
C[C@@H]1COc2cc(N3CCCCC3)ccc2S(=O)(=O)N1	none (no result: MPTP inh, MC4R antag cAMP, ATG4B inh, MC4R ag barr)
O=C(CN1CCCCCCC1)Nc1cc(Cl)cc(Cl)c1	MC4R ag barr 14 | MC4R barr ag inactive | MOR-DOR barr ag inactive
CCN(CC)S(=O)(=O)c1ccc(-c2nnc(SCC(=O)Nc3ccc4c(c3)OCO4)o2)cc1	MC4R ag barr 10 | MC4R barr ag inactive | MOR-DOR barr ag inactive
Cc1ccc(SCC(=O)NC(=O)Nc2ccc3c(c2)OCCO3)cc1C	MC4R ag barr 15 | MC4R barr ag inactive | MOR-DOR barr ag inactive
Cn1c(-c2ccc3c(c2)OCO3)cnc1NCc1ccccc1	none
O=C(CCN1C(=O)/C(=C/c2cccs2)SC1=S)Nc1ccc(O)cc1	MC4R ag barr 11 | MC4R barr ag inactive | MOR-DOR barr ag inactive
O[C@H](COc1ccc(OC(F)(F)F)cc1)CN1CCC(C(O)(c2ccccc2)c2ccccc2)CC1	none (no result: MPTP inh, MC4R antag cAMP, ATG4B inh, MC4R ag barr)
C=CCN1C(=O)[C@@H](CC(=O)NCc2cccs2)[C@]2(C(=O)OC)CCCCC=C12	none (no result: MPTP inh, MC4R antag cAMP, ATG4B inh, MC4R ag barr)
Cc1cc2c(c(=O)o1)[C@@]1(C(=O)N(C)c3ccc([N+](=O)[O-])cc31)C1=C(CCCC1=O)O2	none (no result: MPTP inh, MC4R antag cAMP, ATG4B inh, MC4R ag barr)
O=S(=O)(CC1NCc2cc(F)ccc21)NCc1ccc(F)cc1 (centres undefined)	none (no result: MPTP inh, MC4R antag cAMP, ATG4B inh, MC4R ag barr)
COc1cc(/C=C/C(=O)OCC(=O)NCCc2ccc(F)cc2)ccc1OC(F)F	MC4R ag barr 10.3 | MC4R barr ag inactive | MOR-DOR barr ag inactive
Cc1cccc(Oc2nccc(C(F)(F)F)c2C(=O)Nc2ccc(F)cc2F)c1	MC4R ag barr 20 | MC4R barr ag inactive | MOR-DOR barr ag inactive
Cc1nn(Cc2c(Cl)cccc2Cl)c(C)c1NC(=O)c1sc2ccccc2c1Cl	MC4R ag barr 45 | MC4R barr ag inactive | MOR-DOR barr ag inactive
C[C@H]1[C@@H](C(=O)N2CCCC2)Cc2nc3ccccc3nc2C[C@@H]1c1ccccc1	none (no result: MPTP inh, MC4R antag cAMP, ATG4B inh, MC4R ag barr)
Cc1cc(NC(=O)CSc2nc3c(c(=O)n2-c2ccc(Cl)cc2)SCC3)no1	none
